Reference: ChEMBL document CHEMBL4513216, “Probing the Open Global Health Chemical Diversity Library for Multistage-Active Starting Points for Next-Generation Antimalarials” (ACS Infect Dis, 2020)

experiment: Toxicity liver stage against HepG2, at 10uM; type: cell-based; design: test concentration 10 uM, cell line HepG2-A16-CD81EGFP; conditions: human, HepG2-A16-CD81EGFP cells; read-out: INHIBITION
Summary of the method: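 Uninfected HepG2-A16-CD81EGFP cells, 3 × 10^3 per well, 1536-well, plated on prespotted compound at 10 μM final, parasite-free screening media added to match infected plates; puromycin 10 μM positive, DMSO 0.5% negative; run in parallel with 48 h PbLuc assay at 37 °C, 5% CO2; viability by CellTiter-Glo luminescence, normalized to controls.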

Row | SMILES | cytotoxicity at 10 µM [%]
1 | COc1ccc2c(c1)nc1n2[C@@H](CNCc2ncccc2C)COC1 | 3.1
2 | Cc1ccc(NC(=O)Nc2c[nH]c(=O)[nH]c2=O)c(C)c1 | 18.2
3 | COC(=O)[C@H](C)NC(=O)Cn1ccc2ccc(F)cc21 | -0.112
4 | O=c1c(NCc2ccncc2)c(NCC(O)CN2CCOCC2)c1=O (centres undefined) | -44
5 | O=c1cc2c(nn1CN1CCSCC1)CCC2 | -4.86
6 | CC(C)n1ccc2c(C(=O)NC3CN4CCC3CC4)cccc21 (centres undefined) | -54.2
7 | Cn1cccc1C(O)CNS(=O)(=O)c1ccccc1F (centres undefined) | -14.6
8 | Cn1nc(N2CCCC(C(=O)Nc3nc4ccccc4[nH]3)C2)ccc1=O (centres undefined) | 1.08
9 | CCC(CC)NC(=O)c1ccc2nnc(C3CCN(C(C)=O)C3)n2c1 (centres undefined) | -2.19
10 | CC(C)CN1CCNC(=O)C12CCN(C(=O)c1ccccn1)CC2 | 5.25
11 | O=C(c1c2c(NCC3CC3)ncnc2n2ccccc12)N1CCOCC1 | 9.82
12 | O=c1[nH]nc2c(S(=O)(=O)N3CCCCC3)cccn12 | 2.41
13 | O=S(=O)(c1ccc(F)cc1)n1cc(Cl)cn1 | 0.0667
14 | Cc1cc(-c2cnc(N3CCSCC3)nc2C(C)C)on1 | 16.8
15 | CC(=O)Nc1ccc(CN2CCCC(c3cc4ncccc4[nH]3)C2)cc1 (centres undefined) | 0.99
16 | Cc1cc(-c2nccs2)nc(C2CCN(Cc3cccs3)CC2)n1 | 6.81
17 | CCn1nc(C)c(CN(Cc2ccccn2)Cc2ccccc2Cl)c1C | 5.17
18 | CCOc1c(Br)cc(CNC(C)c2nnc3n2CCC3)cc1OC (centres undefined) | -40.9
19 | O=C(NCc1ccc(C(=O)O)o1)c1ccc(F)cc1 | 13.2
20 | COCCCS(=O)(=O)N1CCN(Cc2cccn2C)CC1 | -9.53
21 | Cc1cc(N(C)C)nc(N2CCn3c(C)nnc3C2)n1 | -5.14

Row | SMILES | cytotoxicity at 10 µM [%]
22 | CC(C)(C)c1cn2c(n1)C(CNCc1cnn3ccccc13)CCC2 (centres undefined) | -13.4
23 | CCN(C)Cc1cccc(CNC(=O)NCCc2ccccn2)c1 | 2.8
24 | CN(Cc1cc(Br)cn1C)C(=O)Cc1cccc(O)c1 | -4.99
25 | O=C(CCC1CCCO1)NCCCO (centres undefined) | 11.2
26 | CCN(CC1COc2ccccc2O1)C(=O)C1=NN(C)C(=O)CC1 (centres undefined) | -39.6
27 | CSCC(C)N(C)S(=O)(=O)c1ccc(Cl)cc1C#N (centres undefined) | -41.5
28 | CCCOc1ccc2c(c1)OCC(C(=O)NC(C)Cn1ccnc1)=C2 (centres undefined) | -4.03
29 | COC(=O)C(CNC(=O)Nc1nncs1)Cc1ccc(O)cc1 (centres undefined) | 16.9
30 | CC(Nc1nc2c(cnn2C)c(=O)[nH]1)c1ccc2c(c1)CCCC2 (centres undefined) | 9.62
31 | Cc1ccccc1CCCN(Cc1ccccn1)S(C)(=O)=O | 9.53
32 | O=C(C1SCCc2ccccc21)N1CCC(O)CC1 (centres undefined) | 0.0013
33 | O=C(NCCCSc1ccc(F)cc1)C1CCc2cn[nH]c2C1 (centres undefined) | -3.65
34 | CN(Cc1ccccc1F)C(C(N)=O)c1ccccc1 (centres undefined) | -2.09
35 | CC(CNC(=O)N1CCNC(=O)CC1)Cc1cccs1 (centres undefined) | -5.62
36 | CCC(CC)C(O)CNC(=O)Nc1cccc(-c2nccn2C)c1 (centres undefined) | -1.39
37 | CCS(=O)(=O)N1CCc2c(cccc2NC(=O)NCCO)C1 | -7.47
38 | O=C(c1ccncc1)N1CCCC1C1CCN(Cc2ccccc2)CC1 (centres undefined) | 7.43
39 | O=C(c1ccoc1)N1CCCC1C1CCN(Cc2ccccc2)CC1 (centres undefined) | -10.6
40 | CC(C)Cc1cc(C(=O)NC(C)C)[nH]n1 | 5.67
41 | Cc1cccc(OC2CCN(c3ccc(C#N)cn3)CC2)n1 | 15.5
42 | COCCN(CCOC)C(=O)NC1CCCCC1 | -0.655

Row | SMILES | cytotoxicity at 10 µM [%]
43 | CCc1cc(CNC(=O)NCc2ccc(N3CCCCC3)cc2)on1 | 1.27
44 | CNC(=O)NC(C)c1c(F)cccc1Cl (centres undefined) | -6.2
45 | CCN1CCc2c(cccc2NC(=O)N(C)C2CCSC2)C1 (centres undefined) | -49.1
46 | CC(O)CNc1ccc(C#N)cc1C(F)(F)F (centres undefined) | -42.7
47 | CCc1ccc(C(C)NC(=O)c2ccc(CS(C)(=O)=O)o2)cc1 (centres undefined) | -3.07
48 | Cc1ccc(CN2CCn3c(CNS(C)(=O)=O)nnc3C2)s1 | -67.7
49 | Cc1ccc(C(=O)N2CC[C@@]3(C[C@@H](NS(C)(=O)=O)CCO3)C2)s1 | -73.9
50 | CC(C)CN1Cc2c(C(=O)NC3CC3)ncn2-c2ccccc2S1(=O)=O | -77.6
51 | Cc1cccc(CN2CCn3c(C(=O)N(C)C)cnc3C2)c1 | -69.5
52 | Fc1cnc(NCC2Cn3nnc(-c4ccccc4)c3CO2)nc1 (centres undefined) | -64.7
53 | CC(=O)N1CCC2(CCN(C(=O)c3ccc(Cl)c(C(F)(F)F)c3)CC2)C1 | -4.48
54 | CCC(Nc1nc(C2CCCC2)nc2c1cnn2C)c1ccncc1 (centres undefined) | -39.6
55 | COCc1noc(CN2CCCCC2CCc2cccs2)n1 (centres undefined) | 0.642
56 | CN(C)C(C(=O)N1Cc2ccccc2C1)c1ccccc1F (centres undefined) | -1.91
57 | Cc1ccc(-c2ccnc(NC(c3ncccc3C)C3CC3)n2)c(C)n1 (centres undefined) | 0.656
58 | CC(c1ccon1)N(C)S(=O)(=O)NCc1ccccc1 (centres undefined) | -0.174
59 | CCN(CC)C(=O)c1ccc(Cl)c(NC(=O)c2cnc(C)cn2)c1 | -0.273
60 | Cc1ccc(CN2CCN(C3CCCC3)CC2CCO)o1 (centres undefined) | -6.05
61 | CCc1cc(N(C)Cc2[nH]nc3c2CCC3)nc(N2CCOCC2)n1 | 5.51
62 | CC(C)N1CCCC(C(=O)N(C)CCCc2cnn(C)c2)C1 (centres undefined) | -8.03
63 | COCCN1CCCC2(CCN(Cc3nnc(C4CC4)o3)C2)C1=O (centres undefined) | 0.15

Row | SMILES | cytotoxicity at 10 µM [%]
64 | CC(C)c1cc(C(=O)N2CCN(c3ccc(F)c(Cl)c3)CC2)n(C)n1 | 19.7
65 | COCc1nc(C2CC2)nn1-c1cc(Cl)ccc1OC | -10.2
66 | CS(=O)(=O)N1CCN(c2ccnc(N3CCCC3)n2)CC1 | -1.26
67 | Cc1noc(C(C)C)c1C(=O)NCc1cccc(CN(C)C)c1 | -8.23
68 | CN1CCN(C2CCN(CCOc3cccc(Cl)c3)CC2)C1=O | -2.83
69 | COc1ccc(-n2ccc(C(=O)NCCN3CCCCCC3)n2)cc1 | -3.84
70 | CC1CCCN(CCNC(=O)c2ccn(-c3cccc(F)c3)n2)C1 (centres undefined) | -3.25
71 | Cc1ccc(CN(C)C(=O)CN2CCCC(Cn3cncn3)C2)cc1 (centres undefined) | -6.41
72 | CCN1CCCC(CNC(=O)C2(c3cc(C)cc(C)c3)CCC2)C1 (centres undefined) | -10.7
73 | O=C(CCc1nccs1)N1CCN(c2ccccn2)CC1 | -19.7
74 | Cc1cc(C)c(CNC(=O)N2CCN(c3cnccn3)CC2)c(=O)[nH]1 | -2.58
75 | CCN1CCN(C2CCN(Cc3noc(C)n3)CC2)C1=O | -8.13
76 | O=C1CCC(C(=O)NCc2nncn2-c2ccccc2)CN1 (centres undefined) | -12.7
77 | COc1ccc(S(N)(=O)=O)cc1C(=O)N(C)Cc1cc(C)on1 | -4.3
78 | CCC(CO)NCc1ccc(-c2ccccc2)o1 (centres undefined) | 4.42
79 | CN1CCOCC2(CCCN(C(=O)c3ccc(-n4cccc4)cc3)C2)C1 (centres undefined) | -98
80 | Cc1ncsc1CN1C[C@@H]2CCCO[C@@H]2[C@H](N(C)C(C)C)C1 | 1.81
81 | Cc1cc(C)cc(CN2CCC3(CC2)CC(Nc2ncccn2)CO3)c1 (centres undefined) | 5.39
82 | O=C(c1ccc2[nH]ccc2c1)N1Cc2nc(CN3CCCCC3)oc2C1 | 9.58
83 | O[C@@H]1CC(CNCC2CC2)(COc2cccnc2)C[C@@H]1O (some centres undefined) | -2.64
84 | CCN(CC)S(=O)(=O)N1C[C@H]2CC[C@@H](C1)N(Cc1cscn1)C2=O | -21.1
